Assay: Toxicity liver stage against HepG2, at 10uM
Format: cell-based
Set-up: test concentration 10 uM, cell line HepG2-A16-CD81EGFP
Conditions: human, HepG2-A16-CD81EGFP cells; read-out: INHIBITION
In short: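 Uninfected HepG2-A16-CD81EGFP cells, 3 × 10^3 per well, 1536-well, plated on prespotted compound at 10 μM final, parasite-free screening media added to match infected plates; puromycin 10 μM positive, DMSO 0.5% negative; run in parallel with 48 h PbLuc assay at 37 °C, 5% CO2; viability by CellTiter-Glo luminescence, normalized to controls.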

SMILES	cytotoxicity at 10 µM
CS(=O)(=O)NC[C@H]1Cn2c(-c3ccc(Cl)cc3)cnc2CO1	-3.58%
CC(=O)Nc1ccccc1Sc1nc(Br)nn1C	-1.05%
CCOC(=O)[C@H]1[C@@H](O)C(=O)N(C)C12CCN(C(=O)C(CC)CC)CC2	-4.47%
CCN1CC(O)CN(C(=O)c2cccc(C(F)(F)F)c2)CC1=O (stereo not given)	4.04%
COc1cc(OC)cc(-c2noc(C(N)CCSC)n2)c1 (stereo not given)	-3.18%
COCCn1cc(CC(=O)Nc2nc[nH]n2)c2ccccc21	-0.145%
CCOc1ccc(C(=O)Nc2c(C)nc3scc(C)n3c2=O)cc1	-5.58%
O=C(c1ccccc1F)N1CC(c2nc(C3CC3)no2)C1	-0.478%
COC1(CNC(=O)c2ccsc2)CCSC1 (stereo not given)	-3.09%
CN(Cc1ccccc1)CC1CC2(CO1)CN(Cc1cnn(C)c1)C2 (stereo not given)	9.76%
N#Cc1cccc(N2CCCC3(CN(C(=O)c4ccc[nH]4)CCO3)C2)c1 (stereo not given)	13.3%
CCC1=N[C@@]2(CC[C@@H]3CN(CC4CC4)C[C@@H]32)C(=O)N1	4.86%
Cn1cc(C2CC(=O)NC23CCN(C(=O)c2ccc[nH]2)CC3)cn1 (stereo not given)	8.94%
Cc1cc(C(=O)N2CCCC3(CCCN3Cc3cccnc3)C2)[nH]n1 (stereo not given)	8.07%
CN(C)CCOCC1CN(C(=O)c2cscn2)Cc2ccnn2C1 (stereo not given)	3.65%
O=C(NCC1CC1)C1CN(C(=O)c2ccnnc2)CC12CCOCC2 (stereo not given)	8.21%
Cn1cc(NC(=O)Cn2cc(-c3ccccc3)ncc2=O)cn1	-3.43%
O=C(Cc1ccccc1)N1CCC2(CC(=O)N(c3cccc(F)c3)C2)C1 (stereo not given)	-0.557%
CC(C)N1CC(C(=O)NCc2ccc(S(=O)(=O)N(C)C)cc2)CC1=O (stereo not given)	4.44%
Cc1cc(CN2CCN(S(C)(=O)=O)CC(C(=O)N(C)C)C2)no1 (stereo not given)	-9.74%
CN(C(=O)COc1ccc(F)cc1)[C@@H]1CC[C@@H](n2ccnc2)[C@@H]1O	-5.28%
CNc1cccc(C2CCCN(C(=O)c3cncs3)C2)n1 (stereo not given)	-18.3%

SMILES	cytotoxicity at 10 µM
COc1cc(C)ccc1OCC(=O)Nc1ccnc(OCCN(C)C)c1	-5.18%
O=C(Cc1ccc(F)c(F)c1)NC1COc2ccccc2C1=O (stereo not given)	4.61%
COc1ccc(COCC(O)CSc2ccc(NC(C)=O)cc2)cc1 (stereo not given)	8.22%
CN1CCOC(CNCc2nc(-c3ccoc3)no2)C1 (stereo not given)	-5.27%
CCOCCN1CCN(CC(=O)NC2(C#N)CCCC2)CC1CC (stereo not given)	7.73%
CC(NC(N)=O)C(=O)NCc1cc(Br)ccc1F (stereo not given)	-3.02%
COc1ccccc1NCC(=O)NCc1scnc1C	5.48%
Cc1nc(C)c(C(=O)N2CCc3c(C)cccc32)o1	-2.28%
Cc1noc(C)c1CNC(=O)Nc1ccc(N2CCOC(C)C2)cc1 (stereo not given)	-2.35%
CN(C)c1ccc(C(=O)Nc2ccn(CCc3ccncc3)n2)cc1	-4.59%
CN(C(=O)c1ccc(Cl)c(S(C)(=O)=O)c1)c1ccccc1	-1.47%
CCN(CC)C(=O)c1ccc(COc2ccccc2C#N)o1	1.96%
CCCc1nnc(NC(=O)NC2CCOc3ccccc32)s1 (stereo not given)	3.72%
COc1ccc(NC(=O)N(CCO)Cc2ccsc2)c(OC)c1	12.2%
COc1ccc(C(C)NC(=O)NCCc2ccc(C)nc2)c(OC)c1 (stereo not given)	-1.74%
CC(=O)N1CCC(NC(=O)Cc2csc(C(C)(C)C)n2)CC1	-8.41%
CC(=O)NCCC(=O)NCc1ccc(Br)cc1Cl	0.871%
NC(=O)NC(=O)CCSCc1coc(-c2cccc(Cl)c2)n1	-1.23%
Cc1ccc2c(c1)C(NCc1nccn1Cc1ccccc1)CCCO2 (stereo not given)	1.26%
Cc1nc(CNC(C(=O)N2CCOCC2)C(C)C)oc1C (stereo not given)	-4.34%
O=C(Nc1ccc(=O)n(Cc2ccccc2Cl)c1)C1CC1	-6.57%
Cc1ccc(C(=O)O)cc1NC(=O)C1CC=CC1	-7.25%

SMILES	cytotoxicity at 10 µM
O=C(NCc1ccco1)c1cccc(CN2CCCC2CO)c1 (stereo not given)	-3.13%
CC(Cn1cccn1)NC(=O)NCCN1CCCCCC1=O (stereo not given)	12.3%
CCC(C)(NCc1nnc(C(C)(C)C)o1)c1nccs1 (stereo not given)	19.2%
Cc1csc(C(C)(C)NCC(=O)N2CCCC(C(F)(F)F)C2)n1 (stereo not given)	6.32%
CCO[C@@H]1CC[C@H]2[C@H]1OCCN2C(=O)CC1=CCCCC1	2.91%
CCN(C(=O)c1nc2c(s1)CCCN2C(C)=O)C(C)C	-0.802%
Cn1cnc(-c2nc(C(=O)NC3CC3)c3ccccn23)c1	-114%
Cc1nccc([C@H]2C[C@@H]3CCN(Cc4ccco4)C[C@H]3O2)n1	-1.03%
O=C(c1ccnnc1)N1C[C@H](OCc2ccccn2)[C@H]2COC[C@H]21	-7.52%
O=C(c1ccccn1)N1CCC2(CC1)COC(COc1cccnc1)C2 (stereo not given)	-1.98%
Cc1cc(NC(C)c2nnn[nH]2)n2nc(C)c(C)c2n1 (stereo not given)	9.4%
Cn1nccc1NC(=O)c1cccc(CN2C[C@H]3CC[C@@H](C2)N3)c1	6.56%
O=C(NC1CCCC1)c1cc(Cn2cnc3ccccc32)on1	4.51%
CN(C)CCN1CC(C(=O)NCc2ccc(C#N)cc2)CC1=O (stereo not given)	-6.02%
CC(C)c1nnsc1CNC(=O)C1CCN(C(C)C)CC1	-8.05%
CC(C)C1CN(C(=O)c2csc(CN(C)C)n2)CCC(=O)N1CC1CC1 (stereo not given)	-1.74%
COc1nccnc1N1CCN(Cc2cccc(C)c2)C(=O)C1	-0.408%
CCCc1nnc(NC2CCN(CCO)CC2)o1	8.35%
CC1(c2ccccc2)CCCN(Cc2nnc(-c3cccnc3)o2)C1 (stereo not given)	-6.64%
Cc1cc(C2CCC2)nc(N(C)Cc2ncccc2C)n1	-0.392%
Clc1cc(N2CCN(C3CCOCC3)CC2)nc2[nH]ccc12	-3.96%
CCN(Cc1ccccc1)C(=O)CCN1C[C@@H](C(=O)O)[C@H](C2CC2)C1	6.94%

SMILES	cytotoxicity at 10 µM
CN(C)c1nc2c(c(NCc3nnc4n3CCCCC4)n1)CCNC2	-1.37%
NCCO[C@H]1C[C@@H](O)C12CCN(C(=O)CCOc1ccccc1)CC2	3.12%
O=C(O)c1cccnc1CN1CCCCC1CCc1cccs1 (stereo not given)	5.23%
Cc1nn(C)c(C)c1C1COCCN1C(=O)CCc1ccccc1 (stereo not given)	-0.284%
COCCc1noc(CN2CCCC2c2c(C)nn(C)c2Cl)n1 (stereo not given)	-7.71%
COc1ccc(-n2ccc(C(=O)NCCn3ccnc3)n2)cc1	-7.2%
Cc1nccn1-c1cc(CNC(=O)CCS(=O)(=O)C2CCCC2)ccn1	-1.71%
CCc1cnc(CN(C(C)=O)C2CCN(CC3(O)CCCCC3)C2)o1 (stereo not given)	0.195%
COCCN1CCC(CNC(=O)C2(c3ccccc3)CCOCC2)C1 (stereo not given)	-5.87%
Cc1cnn(CCC(=O)NC2CCc3nc(C)cn3C2)c1 (stereo not given)	0.132%
CC(C#N)CN(C)Cc1nc2c(cnn2C)c(=O)[nH]1 (stereo not given)	-6.45%
CCc1nc(CNCC2CCCN2c2cccnn2)cs1 (stereo not given)	-7.69%
CCc1noc(CN2CCC(C(=O)Nc3cnn(CC)c3)CC2)n1	3.43%
Cc1cnn(CCC(=O)N2CCN(c3ccc(C#N)cn3)CC2)c1	-0.417%
CCOc1ncccc1NC(=O)NC1CCN(C(C)=O)CC1	-6.47%
Cc1cc(C(=O)N2CCCC(n3cccn3)C2)c(C)n1C1CC1 (stereo not given)	-16.7%
CC(C)CCC(=O)NCCc1ccn(-c2ccccc2)n1	-14.6%
Cc1ccccc1CN1CCN(C(C)c2nc(C3CC3)no2)CC1 (stereo not given)	-22.2%
CN(Cc1cnn(C)c1)CC1CCCN1c1cccnn1 (stereo not given)	-1.07%
Cc1cnn(CC2CCCCN2C(=O)c2ccc3[nH]cnc3c2)c1 (stereo not given)	-9.75%
CCc1nnc2n1CCN(CC(=O)Nc1cc(C)on1)C2	5.18%
Cc1cnc(CN(C)C2CCN(Cc3nc4ccccc4n3C)C2)o1 (stereo not given)	2.57%

SMILES	cytotoxicity at 10 µM
Cc1cc(OCC(=O)N2CCCC(c3noc(C)n3)C2)no1 (stereo not given)	-0.0722%
CC(Cn1cccn1)NC(=O)Cc1cccs1 (stereo not given)	4.93%
CCN1CCC(NC(=O)CN2CCCC2Cn2cncn2)CC1 (stereo not given)	6.54%
Cc1nc2c(c(C)c1CC(=O)NCc1cccc(C#N)c1)c(=O)[nH]n2C	-0.722%
Cn1cnnc1C1CCCN(C(=O)c2cnc3ccccc3n2)C1 (stereo not given)	0.577%
COCCO[C@H]1CCN(c2ccc(C)nn2)[C@H]1Cc1cccnc1	1.53%
COCC(=O)N1CCC2(CC1)CNc1ccc(F)cc12	12.2%
N#Cc1cnc2ccccc2c1N1CCN(CCC(=O)O)CC1	-1.28%
CCS(=O)(=O)N1CCOC2(CCCN(c3ccc(C)nn3)C2)C1 (stereo not given)	0.253%
CN1CCN(CC2CC2)C(=O)C12CCN(C(=O)c1ccnnc1)CC2	8.49%
Cc1nc(CNCC2Cn3nncc3CO2)cs1 (stereo not given)	-93.2%
O=C([C@@H]1CC[C@@H]2[C@@H](CCN2c2ccncn2)O1)N1CCCCO1	3.13%
COCc1cncc2c1CCN(C(=O)c1ccc(C#N)cc1)C2	-106%
CCOCC1CN(c2ccncn2)Cc2cnn(CC)c21 (stereo not given)	3.04%
CN1CC[C@@H]2OC[C@H](C(=O)N(C)Cc3ccccn3)C[C@@H]2C1	-98%
c1ccc(CO[C@@H]2CC[C@H]3[C@H]2OCCN3Cc2ccsc2)nc1	-4.69%
CC(C)NC(=O)N1CCN(CCn2cccn2)c2ncccc2C1	-100%
Cn1cc(CN2CCn3cnc(COCC4CC4)c3C2)cn1	3.71%
Cc1ccc(CN2CC[C@H]3OCC[C@@H](C(=O)NCC4CC4)[C@@H]3C2)s1	-0.53%
O=C(c1cc(C2CC2)no1)N1C[C@@H]2CC[C@H]1CN(Cc1ccccn1)C2	2.21%
CCCn1nccc1NC(=O)CN1CCc2c(nc(C3CC3)n2C)C1	3.58%
CCc1cnc(N2C[C@@H]3C[C@H](C(=O)NC4CCC4)[C@H](C2)O3)nc1	5.74%

— ChEMBL document CHEMBL4513216, “Probing the Open Global Health Chemical Diversity Library for Multistage-Active Starting Points for Next-Generation Antimalarials” (ACS Infect Dis, 2020)
